What was measured:
[1] = tested on: Rat; test: concentration in brain after dosing; conditions: 0.2 h; dosed: 2-Methyltetrahydrofuran; 40 mg/kg; iv; Male; Harlan Sprague Dawley
[2] = tested on: Rat; test: concentration in plasma after dosing; conditions: 2 h; dosed: 2-Methyltetrahydrofuran; 40 mg/kg; iv; Female; Harlan Sprague Dawley
[3] = tested on: Rat; test: concentration in brain after dosing; conditions: 4 h; dosed: 2-Methyltetrahydrofuran; 40 mg/kg; iv; Female; Harlan Sprague Dawley
[4] = tested on: human; test: concentration in expired air after dosing; conditions: dosed: trichloroethylene, 100 ppm, inhalation, duration: 4 hr, person
Summary of the method: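 Data points giving concentration or amount against time came from published in vivo toxicokinetic studies and from two structured collections. PubMed searching, classifier screening and manual review located the studies. Most points were digitised from plot screenshots using WebPlotDigitizer, the rest were copied from tables, and all keep their reported units.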

[5] = tested on: Rat; test: concentration in plasma after dosing; conditions: 1 h; dosed: Perfluorohexanoic Acid; 40 mg/kg; iv; Male; F344
[6] = tested on: Rat; test: concentration in plasma after dosing; conditions: 1 h; dosed: Perfluorohexanoic Acid; 40 mg/kg; iv; Female; Harlan Sprague-Dawley
[7] = tested on: Rat; test: concentration in brain after dosing; conditions: 1 h; dosed: Perfluorohexanoic Acid; 80 mg/kg; oral; Female; Harlan Sprague Dawley
[8] = tested on: Rat; test: concentration in brain after dosing; conditions: 0.5 h; dosed: Perfluorohexanoic Acid; 80 mg/kg; oral; Male; Harlan Sprague Dawley
[9] = tested on: Rat; test: concentration in plasma after dosing; conditions: dosed: Perfluorohexanoic Acid, 80 mg/kg, oral, Male, Harlan Sprague Dawley
[10] = tested on: Rat; test: concentration in plasma after dosing; conditions: 0.5 h; dosed: Gemfibrozil; 100 mg/kg; oral; Male; Sprague-Dawley
[11] = tested on: Rat; test: concentration in plasma after dosing; conditions: 10 h; dosed: Gemfibrozil; 4.29 mg/kg; oral; Male; Sprague-Dawley
[12] = tested on: Rat; test: concentration in plasma after dosing; conditions: 18 h; dosed: Gemfibrozil; 100 mg/kg; oral; Male; Sprague-Dawley
[13] = tested on: Rat; test: concentration in plasma after dosing; conditions: 6 h; dosed: Gemfibrozil; 50 mg/kg; oral; Male; Sprague-Dawley
[14] = tested on: Rat; test: concentration in liver after dosing; conditions: 24 h; dosed: Perfluorooctane Sulfonate; 2 mg/kg; oral; Female; Harlan Sprague Dawley
[15] = tested on: Rat; test: concentration in brain after dosing; conditions: 864 h; dosed: Perfluorooctane Sulfonate; 20 mg/kg; oral; Male; Harlan Sprague Dawley
[16] = tested on: Rat; test: concentration in plasma after dosing; conditions: dosed: Perfluorooctane Sulfonate, 2 mg/kg, iv, Female, F344
[17] = tested on: Rat; test: concentration in brain after dosing; conditions: 24 h; dosed: Perfluorooctane Sulfonate; 20 mg/kg; oral; Male; Harlan Sprague Dawley
[18] = tested on: Rat; test: concentration in plasma after dosing; conditions: dosed: Perfluorooctane Sulfonate, 2 mg/kg, iv, Male, F344
[19] = tested on: Rat; test: concentration in kidney after dosing; conditions: 864 h; dosed: Perfluorooctane Sulfonate; 2 mg/kg; oral; Female; Harlan Sprague Dawley
[20] = tested on: Rat; test: concentration in liver after dosing; conditions: 864 h; dosed: Perfluorooctane Sulfonate; 2 mg/kg; oral; Female; Harlan Sprague Dawley
[21] = tested on: Rat; test: concentration in liver after dosing; conditions: 1848 h; dosed: Perfluorooctane Sulfonate; 20 mg/kg; oral; Female; F344
[22] = tested on: Rat; test: concentration in plasma after dosing; conditions: dosed: Perfluorooctane Sulfonate, 2 mg/kg, iv, Male, F344; remark: listed apart in the source
[23] = tested on: Rat; test: concentration in liver after dosing; conditions: 24 h; dosed: Perfluorooctane Sulfonate; 2 mg/kg; oral; Female; Harlan Sprague Dawley; remark: listed apart in the source
[24] = tested on: Rat; test: concentration in kidney after dosing; conditions: 3360 h; dosed: Perfluorooctane Sulfonate; 20 mg/kg; oral; Male; Harlan Sprague Dawley
[25] = tested on: Rat; test: concentration in kidney after dosing; conditions: 24 h; dosed: Perfluorooctane Sulfonate; 2 mg/kg; oral; Female; Harlan Sprague Dawley
[26] = tested on: Rat; test: concentration in kidney after dosing; conditions: 6 h; dosed: Perfluorooctane Sulfonate; 2 mg/kg; oral; Female; Harlan Sprague Dawley
[27] = tested on: Rat; test: concentration in brain after dosing; conditions: 3 h; dosed: Fluorotelomer alcohol 8+2; 24 mg/kg; oral; Male; Harlan Sprague Dawley
[28] = tested on: Rat; test: concentration in plasma after dosing; conditions: 5 min; dosed: 678-39-7; 12 mg/kg; iv; Male; F344
[29] = tested on: Rat; test: concentration in kidney after dosing; conditions: 6 h; dosed: Fluorotelomer alcohol 8+2; 24 mg/kg; oral; Male; Harlan Sprague Dawley
[30] = tested on: Rat; test: concentration in liver after dosing; conditions: 6 h; dosed: Fluorotelomer alcohol 8+2; 80 mg/kg; oral; Female; Harlan Sprague Dawley
[31] = tested on: Rat; test: concentration in kidney after dosing; conditions: 0.5 h; dosed: Fluorotelomer alcohol 8+2; 80 mg/kg; oral; Female; Harlan Sprague Dawley
[32] = tested on: Rat; test: concentration in kidney after dosing; conditions: 0.5 h; dosed: Fluorotelomer alcohol 8+2; 24 mg/kg; oral; Male; Harlan Sprague Dawley
[33] = tested on: Rat; test: concentration in plasma after dosing; conditions: dosed: 678-39-7, 40 mg/kg, iv, Male, F344
[34] = tested on: Rat; test: concentration in plasma after dosing; conditions: dosed: Fluorotelomer alcohol 8+2, 12 mg/kg, oral, Male, Harlan Sprague Dawley

CC1CCCO1 (configuration not stated) [2-Methyltetrahydrofuran]
Conditions	concentration in brain [µg/mL]	concentration in plasma [µg/mL]
[1]	26.5	–
[2]	–	3.58
[3]	0.185	–

ClC=C(Cl)Cl [trichloroethylene]
[4]
Conditions	concentration in expired air [ppm]
0.2505 h	6.43
0.4903 h	4.4
1.01 h	2.66
2.009 h	1.42
4.008 h	1.29
5.993 h	1.15
8.005 h	0.514
10.04 h	0.377
11.99 h	0.34
13.99 h	0.738
86 s	24.7

O=C(O)C(F)(F)C(F)(F)C(F)(F)C(F)(F)C(F)(F)F [Perfluorohexanoic Acid]
Conditions	concentration in brain [ng/g]	concentration in plasma [µg/mL]
[5]	–	20.1
[6]	–	0.0989
[7]	1340	–
[8]	2590	–

[9]
Conditions	concentration in plasma [µg/mL]
0.25 h	91.2
24 h	0.239

Cc1ccc(C)c(OCCCC(C)(C)C(=O)O)c1 [Gemfibrozil]
Conditions	concentration in plasma [µg/mL]
[10]	33.9
[11]	0.189
[12]	3.08
[13]	2.93

O=S(=O)([O-])C(F)(F)C(F)(F)C(F)(F)C(F)(F)C(F)(F)C(F)(F)C(F)(F)C(F)(F)F [Perfluorooctane Sulfonate]
Conditions	concentration in brain [ng/g]	concentration in kidney [ng/g]	concentration in liver [ng/g]
[14]	–	–	20600
[15]	2500	–	–
[17]	9740	–	–
[19]	–	1390	–
[20]	–	–	11100
[21]	–	–	55400
[23]	–	–	22900
[24]	–	4360	–
[25]	–	9700	–
[26]	–	12700	–

Conditions	concentration in plasma [µg/mL]
[16], 5 min	5.51
[16], 24 h	4.25
[16], 1704 h	0.232
[18], 12 h	5.17
[18], 1200 h	1.7
[22], 6 h	4.06
[22], 528 h	1.84
[22], 3216 h	0.0964

O=C(O)CCC(F)(F)C(F)(F)C(F)(F)C(F)(F)C(F)(F)C(F)(F)C(F)(F)F [Fluorotelomer acid 7+3]
Conditions	concentration in brain [ng/g]	concentration in kidney [ng/g]	concentration in liver [ng/g]	concentration in plasma [µg/mL]
[27]	463	–	–	–
[28]	–	–	–	0.0131
[29]	–	1250	–	–
[30]	–	–	9210	–
[31]	–	357	–	–
[32]	–	198	–	–

concentration in plasma [µg/mL]
Conditions	[33]	[34]
0.25 h	0.0842	0.152
6 h	0.82	0.522

— EPA's CvTdb concentration-time database
